The values that follow come from ChEMBL document CHEMBL1130206, “Arylcarbamate derivatives of 1-piperidineethanol as potent ligands for 5-HT4 receptors” (J Med Chem, 1997).

The species entered for experiment [1] is Cavia porcellus. The experiment is described as follows: Antagonist activity was calculated as the concentration which produced a 50% reduction in the submaximal of 5-HT induced contractions guinea pig ileum. It counts as functional.
Experiment [2] addresses T1, 5-hydroxytryptamine receptor 4 (Rattus norvegicus, UniProt Q62758). Put plainly: Binding affinity at 5-hydroxytryptamine 4 receptor in rat striatal membranes by [3H]GR-113808 displacement. The experiment is classed as cell membranes, Striatum, Membrane. The essentials:
(§1)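 Rat striatal membranes in 50 mM Hepes pH 7.4, 0.1–0.2 mg protein in 0.5 mL, with [3H]GR 113808. Seven drug concentrations, tested in triplicate. Nonspecific binding defined with 10 μM ML 10302. Bound ligand collected by filtration on PEI-soaked GF/B filters, washed with 50 mM Tris-HCl pH 8.4, counted by scintillation. IC50 fitted, Ki from Cheng–Prusoff, ±SEM.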

For experiment [3], the species on record is Cavia porcellus. Put plainly: Agonist activity was assessed as the concentration which gave a 50% increase in the response to electrical stimulation in the guinea pig ileum. The experiment is classed as functional. The essentials: (§2)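 Guinea pig ileum myenteric plexus–longitudinal muscle strip, 0.5 g tension, transmural stimulation at 0.2 Hz and 1.5 ms. Phenoxybenzamine 10^-7 M present, voltage set to give 50% of supramaximal contraction. After two reproducible cumulative 5-HT curves, a cumulative agonist curve was run (60–120 s contact). EC50 = concentration giving 50% increase of the stimulated response, relative to maximum. Max effect expressed as % of 5-HT maximum, 95% confidence limits.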

For experiment [4], the species on record is Cavia porcellus. The experiment is described as follows: Agonist activity was assessed as the concentration which gave a 50% increase in the response to electrical stimulation in the guinea pig ileum; NA is not active. It counts as functional. In short, it runs like this: as §2
For experiment [5], the target named is T1, 5-hydroxytryptamine receptor 4. The experiment is described as follows: Binding affinity (Ki+/-SEM) against 5-hydroxytryptamine 4 receptor from cheng Prusoff equation by using [3H]GR-113808 in rat striatum. The essentials:
as §1

The target of experiment [6] is T2, 5-hydroxytryptamine receptor 4 (Cavia porcellus, UniProt O70528). The experiment is described as follows: concentration which gave a 50% increase in the response to electrical stimulation against 5-hydroxytryptamine 4 receptor in the guinea pig ileum. Activity expressed as percent of the maximum 5-HT response given in brackets. The experiment is classed as functional, tissue-based. The essentials:
as §2

The target in experiment [7] is T2, 5-hydroxytryptamine receptor 4. Put plainly: concentration which gave a 50% increase in the response to electrical stimulation against 5-hydroxytryptamine 4 receptor in the guinea pig ileum. It counts as functional, tissue-based. In short, it runs like this:
as §2

For experiment [8], the species on record is Cavia porcellus. The experiment is described as follows: Agonist activity was assessed as the concentration which gave a 50% increase in the response to electrical stimulation in the guinea pig ileum and is expressed as percent of the maximum 5-HT response = 14%. The experiment is classed as functional. In short, it runs like this:
as §2

The species named for experiment [9] is Cavia porcellus. Put plainly: Antagonist activity was calculated as the concentration which produced a 50% reduction in the submaximal of 5-HT induced contractions guinea pig ileum and is expressed as percent of the maximum 5-HT response = 60%. The experiment is classed as functional.
Experiment [10] addresses T2, 5-hydroxytryptamine receptor 4. Put plainly: The antagonist activity was calculated as the concentration which produced a 50% reduction against 5-hydroxytryptamine 4 receptor in guinea pig ileum. 95% confidence limits are in brackets. It counts as functional, tissue-based.
Experiment [11] has the same target. The experiment is described as follows: The antagonist activity was calculated as the concentration which produced a 50% reduction against 5-hydroxytryptamine 4 receptor in guinea pig ileum. The experiment is classed as functional, tissue-based.
The species entered for experiment [12] is Cavia porcellus. The experiment is described as follows: Agonist activity was assessed as the concentration which gave a 50% increase in the response to electrical stimulation in the guinea pig ileum and is expressed as percent of the maximum 5-HT response = 78%. It counts as functional. The essentials:
as §2

Experiment [13] is filed under the species Cavia porcellus. Put plainly: Antagonist activity was calculated as the concentration which produced a 50% reduction in the submaximal of 5-HT induced contractions guinea pig ileum and is expressed as percent of the maximum 5-HT response = 70%. The experiment is classed as functional.

T2 sequence (O70528 whole entry): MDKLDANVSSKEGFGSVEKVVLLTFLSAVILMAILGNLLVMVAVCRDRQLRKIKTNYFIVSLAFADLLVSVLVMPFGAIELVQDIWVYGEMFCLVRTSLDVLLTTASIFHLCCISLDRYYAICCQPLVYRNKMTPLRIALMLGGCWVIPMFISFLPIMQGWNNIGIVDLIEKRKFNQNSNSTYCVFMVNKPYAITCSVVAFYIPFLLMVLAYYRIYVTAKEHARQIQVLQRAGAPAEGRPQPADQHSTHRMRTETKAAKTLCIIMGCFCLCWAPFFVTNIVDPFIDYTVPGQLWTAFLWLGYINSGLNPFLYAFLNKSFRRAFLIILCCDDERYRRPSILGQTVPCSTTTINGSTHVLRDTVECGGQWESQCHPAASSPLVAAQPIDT
T1 sequence (Q62758 whole entry): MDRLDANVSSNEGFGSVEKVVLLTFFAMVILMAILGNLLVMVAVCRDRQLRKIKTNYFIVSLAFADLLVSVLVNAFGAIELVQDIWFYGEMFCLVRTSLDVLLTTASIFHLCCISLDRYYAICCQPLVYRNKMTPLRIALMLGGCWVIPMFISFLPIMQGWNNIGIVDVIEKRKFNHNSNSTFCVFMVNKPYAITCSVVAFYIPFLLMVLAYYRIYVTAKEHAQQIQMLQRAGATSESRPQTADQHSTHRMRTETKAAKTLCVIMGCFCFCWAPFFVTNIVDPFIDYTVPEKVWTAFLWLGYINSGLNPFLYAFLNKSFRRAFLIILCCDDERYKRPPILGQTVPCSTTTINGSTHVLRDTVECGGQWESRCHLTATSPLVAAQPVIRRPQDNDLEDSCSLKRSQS

By IC50 is commonly meant the point on the concentration scale where inhibition reaches its midpoint. As a reminder, the Ki is a dissociation constant, usually derived from enzyme kinetics or from competition with a known ligand. For the compound `CCOc1ccccc1NC(=O)OCCN1CCCCC1`, the IC50 in the experiment filed under Cavia porcellus [1] was 0.062 µM. The compound also gave a Ki in experiment [2] of 0.0026 µM. In addition, the EC50 in the experiment filed under Cavia porcellus [3] is more than 1 µM.

With `Cn1cc(C(=O)OCC2CCN(CCNS(C)(=O)=O)CC2)c2ccccc21`, the EC50 entry in the experiment filed under Cavia porcellus [4] was “Not Active”. Moreover, in the experiment listed under Cavia porcellus [1], the IC50 was 0.013 µM.

As to `O=C(Nc1cccc(Cl)c1)OCCN1CCCCC1`, the half-maximal inhibitory concentration (IC50) in the experiment filed under Cavia porcellus [1] was more than 1 µM. Moreover, in [2], the Ki is 0.0608 µM. Also, the EC50 in the experiment filed under Cavia porcellus [3] was more than 1 µM.

For `Nc1ccccc1NC(=O)OCCN1CCCCC1`, in experiment [5], the Ki is more than 1 µM.

As for `Nc1cccc(NC(=O)OCCN2CCCCC2)c1`, the Ki in [5] was more than 1 µM.

`O=C(Nc1ccc(Cl)cc1)OCCN1CCCCC1`: in [2], the affinity corresponds to a Ki of 0.728 µM.

Turning to `COc1cc(N)c(Cl)cc1NC(=O)OCCN1CCCC1`, in experiment [6], the EC50 came to 0.2 µM. Besides, affinity in [5] was put at a Ki of 0.125 µM.

Consider `COc1cc(N)c(Cl)cc1NC(=O)OCCN1CCCCC1`, for which the affinity in experiment [5] corresponds to a Ki of 0.039 µM. The EC50 in experiment [7] was more than 1 µM.

In the case of `COc1ccc(Cl)cc1NC(=O)OCCN1CCCCC1`, the EC50 in the experiment filed under Cavia porcellus [8] was approximately 1 µM. Moreover, the IC50 in the experiment filed under Cavia porcellus [1] was 0.03 µM. The compound further showed a Ki in experiment [2] of 0.0042 µM.

As to `COc1ccccc1NC(=O)OCCCN1CCCCC1`, affinity in experiment [2] was put at a Ki of 0.081 µM.

Regarding `COc1ccccc1NC(=O)OCCN1CCCCC1`, the EC50 in the experiment listed under Cavia porcellus [8] is approximately 0.1 µM. The IC50 in the experiment filed under Cavia porcellus [1] was approximately 0.3 µM. For the same compound, the affinity in [2], expressed as Ki, was 0.0089 µM.

Consider `COc1cc(N)c(Cl)cc1C(=O)OCCN1C[C@H](C)C[C@H](C)C1`, for which, in the experiment filed under Cavia porcellus [4], the EC50 result is “Not Active”. For the same compound, the IC50 in the experiment filed under Cavia porcellus [1] was 0.011 µM. The compound further yielded an inhibition constant (Ki) in [2] of 0.00026 µM.

`COc1ccccc1NC(=O)OCCN1C[C@H](C)C[C@H](C)C1` registered a Ki in experiment [2] of 0.0026 µM. Besides, the EC50 in the experiment filed under Cavia porcellus [3] is more than 1 µM. Also, the IC50 in the experiment filed under Cavia porcellus [9] was 0.16 µM.

Take `COc1cc(N)c(Cl)cc1NC(=O)OCCN1CCCCCC1`: the IC50 in experiment [10] is 0.207 µM. The compound further gave a Ki in experiment [5] of 0.0145 µM. Moreover, the EC50 in experiment [7] was determined as 0.1 µM.

`COc1cc(N)c(Cl)cc1NC(=O)CCCN1CCCCC1` yielded a Ki in experiment [5] of more than 1 µM.

In the case of `O=C(Nc1ccccc1)OCCN1CCCCC1`, the IC50 in the experiment listed under Cavia porcellus [1] was approximately 1 µM. In experiment [2], this compound gave a Ki of 0.0317 µM. In the experiment filed under Cavia porcellus [3], the EC50 is more than 1 µM.

In [2], `COc1ccccc1NC(=O)CCCN1CCCCC1` came in with a Ki of more than 1 µM.

`CCN(CC)CCOC(=O)Nc1cc(Cl)c(N)cc1OC` came in with an EC50 in experiment [6] of 0.3 µM. Further, in experiment [5], affinity was put at a Ki of 0.15 µM. The IC50 in [11] was 1 µM.

On to `Nc1ccc(NC(=O)OCCN2CCCCC2)cc1`, for which the Ki in experiment [5] was more than 1 µM.

On to `CCN(CC)CCOC(=O)c1cc(Cl)c(N)cc1OC`, for which, in the experiment listed under Cavia porcellus [4], the EC50 entry is “Not Active”. The IC50 in the experiment filed under Cavia porcellus [1] was 0.077 µM.

`O=C(Nc1ccccc1Cl)OCCN1CCCCC1` displayed an inhibition constant (Ki) in experiment [2] of more than 1 µM.

For the compound `CCOc1ccccc1NC(=O)OCCN1CC(C)C[C@@H](C)C1` (single isomer, unassigned), the IC50 in the experiment listed under Cavia porcellus [1] was 0.1 µM. The compound also displayed a Ki in experiment [2] of 0.00116 µM. Further, in the experiment listed under Cavia porcellus [3], the EC50 is more than 1 µM.

Turning to `COc1cc(N)c(Cl)cc1NC(=O)OCCN1CCC(C)CC1`, the EC50 in experiment [6] is 0.06 µM. In addition, affinity in experiment [5] was put at a Ki of 0.0251 µM. In [11], the IC50 is 0.2 µM.

Turning to `COc1cc(N)c(Cl)cc1C(=O)OCCN1CCCCC1`, the EC50 in the experiment listed under Cavia porcellus [12] came to 0.004 µM.

In the case of `CCOc1ccccc1NC(=O)OCCN1C[C@H](C)C[C@H](C)C1`, the IC50 in the experiment listed under Cavia porcellus [13] was 0.03 µM. The compound also came in with a Ki in experiment [2] of 0.00105 µM. Also, the EC50 in the experiment filed under Cavia porcellus [3] is more than 1 µM.

The compound `COc1ccc(NC(=O)OCCN2CCCCC2)cc1` had a Ki in experiment [2] of more than 1 µM.

In experiment [2], `COc1cccc(NC(=O)OCCN2CCCCC2)c1` came in with a Ki of 0.469 µM. In other words, the sub-micromolar range.

On to `COc1cc(N)c(Cl)cc1NC(=O)OCCN1CCCC(C)C1` (centres undefined), for which the Ki in [5] came out at 0.0102 µM. This lies in the double-digit nanomolar range.

`COc1cc(N)c(Cl)cc1NC(=O)OCCN1CC(C)CC(C)C1` (centres undefined) yielded a Ki in experiment [5] of 0.0024 µM. Also, in [11], the half-inhibitory concentration (IC50) was 0.18 µM. In [7], this compound gave an EC50 of more than 1 µM.
